Activity calls are given as the source filed them. No cut-off for these calls is given here.
What was measured:
[1] = tested on: Cryptococcus gattii species complex; test: Ratio of compound MIC for Cryptococcus gattii 1913ER in presence of fluconazole to compound MIC for Cryptococcus gattii 1913ER in absence of fluconazole by checkerboard microtiter test; type: functional, Cryptococcus bacillisporus
Procedure, shortened: (§1)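 Checkerboard microdilution: eight two-fold dilutions of test compound (0.11 to 15.6 µM) crossed with amphotericin B (0.025 to 3.9 µM, in DMSO) or fluconazole (0.48 to 62.5 µM, in water). Inoculum per CLSI M27-A3 in RPMI-MOPS pH 7.0, 1-5 x10^3 cells/mL. Growth 48 to 72 h. Effective MIC is the combination concentration giving complete inhibition. FICs derived from MICs in combination versus alone.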

[2] = tested on: Cryptococcus bacillisporus; test: Ratio of compound MIC for Cryptococcus gattii ATCC 32608 in presence of fluconazole to compound MIC for Cryptococcus gattii ATCC 32608 in absence of fluconazole by checkerboard microtiter test; type: functional; procedure, shortened: as §1
[3] = tested on: Cryptococcus gattii species complex; test: Ratio of compound MIC for Cryptococcus gattii 196L/03 in presence of fluconazole to compound MIC for Cryptococcus gattii 196L/03 in absence of fluconazole by checkerboard microtiter test; type: functional, Cryptococcus bacillisporus; procedure, shortened: as §1
[4] = tested on: Cryptococcus gattii species complex; test: Ratio of compound MIC for Cryptococcus gattii 135L/03 in presence of fluconazole to compound MIC for Cryptococcus gattii 135L/03 in absence of fluconazole by checkerboard microtiter test; type: functional, Cryptococcus bacillisporus; procedure, shortened: as §1
[5] = tested on: Cryptococcus gattii species complex; test: Ratio of compound MIC for Cryptococcus gattii L24/01 in presence of fluconazole to compound MIC for Cryptococcus gattii L24/01 in absence of fluconazole by checkerboard microtiter test; type: functional, Cryptococcus bacillisporus; procedure, shortened: as §1
[6] = tested on: Cryptococcus gattii species complex; test: Ratio of compound MIC for Cryptococcus gattii L27/01 in presence of fluconazole to compound MIC for Cryptococcus gattii L27/01 in absence of fluconazole by checkerboard microtiter test; type: functional, Cryptococcus bacillisporus; procedure, shortened: as §1
[7] = tested on: Cryptococcus gattii species complex; test: Ratio of compound MIC for Cryptococcus gattii 23/10993 in presence of fluconazole to compound MIC for Cryptococcus gattii 23/10993 in absence of fluconazole by checkerboard microtiter test; type: functional, Cryptococcus bacillisporus; procedure, shortened: as §1
Cryptococcus neoformans [8] = test: Ratio of compound MIC for Cryptococcus neoformans 28JF in presence of fluconazole to compound MIC for Cryptococcus neoformans 28JF in absence of fluconazole by checkerboard microtiter test; type: functional; procedure, shortened: as §1
Cryptococcus neoformans [9] = test: Ratio of compound MIC for Cryptococcus neoformans 96806 in presence of fluconazole to compound MIC for Cryptococcus neoformans 96806 in absence of fluconazole by checkerboard microtiter test; type: functional; procedure, shortened: as §1
Cryptococcus neoformans [10] = test: Ratio of compound MIC for Cryptococcus neoformans ATCC 62066 in presence of fluconazole to compound MIC for Cryptococcus neoformans ATCC 62066 in absence of fluconazole by checkerboard microtiter test; type: functional; procedure, shortened: as §1
Cryptococcus neoformans [11] = test: Ratio of compound MIC for Cryptococcus neoformans CN31 in presence of fluconazole to compound MIC for Cryptococcus neoformans CN31 in absence of fluconazole by checkerboard microtiter test; type: functional; procedure, shortened: as §1
Cryptococcus neoformans [12] = test: Ratio of compound MIC for Cryptococcus neoformans WP in presence of fluconazole to compound MIC for Cryptococcus neoformans WP in absence of fluconazole by checkerboard microtiter test; type: functional; procedure, shortened: as §1
Cryptococcus neoformans [13] = test: Ratio of compound MIC for Cryptococcus neoformans VM-MCMMPI in presence of fluconazole to compound MIC for Cryptococcus neoformans VM-MCMMPI in absence of fluconazole by checkerboard microtiter test; type: functional; procedure, shortened: as §1
Cryptococcus neoformans [14] = test: Ratio of compound MIC for Cryptococcus neoformans ATCC 24067 in presence of fluconazole to compound MIC for Cryptococcus neoformans ATCC 24067 in absence of fluconazole by checkerboard microtiter test; type: functional; procedure, shortened: as §1
Cryptococcus neoformans [15] = test: Ratio of compound MIC for Cryptococcus neoformans F10 in presence of fluconazole to compound MIC for Cryptococcus neoformans F10 in absence of fluconazole by checkerboard microtiter test; type: functional; procedure, shortened: as §1
[16] = tested on: Cryptococcus bacillisporus; test: Ratio of compound MIC for Cryptococcus gattii ATCC 32608 in presence of amphotericin B to compound MIC for Cryptococcus gattii ATCC 32608 in absence of amphotericin B by checkerboard microtiter test; type: functional; procedure, shortened: as §1
[17] = tested on: Cryptococcus gattii species complex; test: Ratio of compound MIC for Cryptococcus gattii 196L/03 in presence of amphotericin B to compound MIC for Cryptococcus gattii 196L/03 in absence of amphotericin B by checkerboard microtiter test; type: functional, Cryptococcus bacillisporus; procedure, shortened: as §1
[18] = tested on: Cryptococcus gattii species complex; test: Ratio of compound MIC for Cryptococcus gattii 135L/03 in presence of amphotericin B to compound MIC for Cryptococcus gattii 135L/03 in absence of amphotericin B by checkerboard microtiter test; type: functional, Cryptococcus bacillisporus
[19] = tested on: Cryptococcus gattii species complex; test: Ratio of compound MIC for Cryptococcus gattii L24/01 in presence of amphotericin B to compound MIC for Cryptococcus gattii L24/01 in absence of amphotericin B by checkerboard microtiter test; type: functional, Cryptococcus bacillisporus; procedure, shortened: as §1
[20] = tested on: Cryptococcus gattii species complex; test: Ratio of compound MIC for Cryptococcus gattii L27/01 in presence of amphotericin B to compound MIC for Cryptococcus gattii L27/01 in absence of amphotericin B by checkerboard microtiter test; type: functional, Cryptococcus bacillisporus; procedure, shortened: as §1
[21] = tested on: Cryptococcus gattii species complex; test: Ratio of compound MIC for Cryptococcus gattii ICB181 in presence of amphotericin B to compound MIC for Cryptococcus gattii ICB181 in absence of amphotericin B by checkerboard microtiter test; type: functional, Cryptococcus bacillisporus; procedure, shortened: as §1
Cryptococcus neoformans [22] = test: Ratio of compound MIC for Cryptococcus neoformans ATCC 62066 in presence of amphotericin B to compound MIC for Cryptococcus neoformans ATCC 62066 in absence of amphotericin B by checkerboard microtiter test; type: functional; procedure, shortened: as §1
Cryptococcus neoformans [23] = test: Ratio of compound MIC for Cryptococcus neoformans CN31 in presence of amphotericin B to compound MIC for Cryptococcus neoformans CN31 in absence of amphotericin B by checkerboard microtiter test; type: functional; procedure, shortened: as §1
Cryptococcus neoformans [24] = test: Ratio of compound MIC for Cryptococcus neoformans VM-MCMMPI in presence of amphotericin B to compound MIC for Cryptococcus neoformans VM-MCMMPI in absence of amphotericin B by checkerboard microtiter test; type: functional; procedure, shortened: as §1
Cryptococcus neoformans [25] = test: Ratio of compound MIC for Cryptococcus neoformans ATCC 28957 in presence of amphotericin B to compound MIC for Cryptococcus neoformans ATCC 28957 in absence of amphotericin B by checkerboard microtiter test; type: functional; procedure, shortened: as §1
Cryptococcus neoformans [26] = test: Ratio of compound MIC for Cryptococcus neoformans F10 in presence of amphotericin B to compound MIC for Cryptococcus neoformans F10 in absence of amphotericin B by checkerboard microtiter test; type: functional; procedure, shortened: as §1
Cryptococcus gattii [27] = test: Ratio of compound MIC for Cryptococcus gattii ATCC 24065 in presence of fluconazole to compound MIC for Cryptococcus gattii ATCC 24065 in absence of fluconazole by checkerboard microtiter test
Cryptococcus gattii [28] = test: Ratio of compound MIC for Cryptococcus gattii ATCC 24065 in presence of amphotericin B to compound MIC for Cryptococcus gattii ATCC 24065 in absence of amphotericin B by checkerboard microtiter test
[29] = tested on: Cryptococcus gattii species complex; test: Antifungal activity against Cryptococcus gattii 196L/03 assessed as reduction in ergosterol content at MIC after 24 hrs by spectrophotometric analysis; type: functional, organism-based; conditions: Cryptococcus bacillisporus
Procedure, shortened: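 Pellet washed and weighed, then saponified in 25% ethanolic KOH at 85°C for 1 h. Extracted with water and n-heptane, read at 282 and 230 nm. Ergosterol taken from a standard curve and expressed as % of growth control.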

| Structure (SMILES) | fractional inhibitory concentration index (FICI) [1] | fractional inhibitory concentration index (FICI) [2] | fractional inhibitory concentration index (FICI) [3] | fractional inhibitory concentration index (FICI) [4] | fractional inhibitory concentration index (FICI) [5] | fractional inhibitory concentration index (FICI) [6] | fractional inhibitory concentration index (FICI) [7] | fractional inhibitory concentration index (FICI) (Cryptococcus neoformans [8]) | fractional inhibitory concentration index (FICI) (Cryptococcus neoformans [9]) | fractional inhibitory concentration index (FICI) (Cryptococcus neoformans [10]) | fractional inhibitory concentration index (FICI) (Cryptococcus neoformans [11]) | fractional inhibitory concentration index (FICI) (Cryptococcus neoformans [12]) | fractional inhibitory concentration index (FICI) (Cryptococcus neoformans [13]) | fractional inhibitory concentration index (FICI) (Cryptococcus neoformans [14]) | fractional inhibitory concentration index (FICI) (Cryptococcus neoformans [15]) | fractional inhibitory concentration index (FICI) [16] | fractional inhibitory concentration index (FICI) [17] | fractional inhibitory concentration index (FICI) [18] | fractional inhibitory concentration index (FICI) [19] | fractional inhibitory concentration index (FICI) [20] | other results |
| --- | --- | --- | --- | --- | --- | --- | --- | --- | --- | --- | --- | --- | --- | --- | --- | --- | --- | --- | --- | --- | --- |
| C(=N\Nc1nc(-c2ccccc2)cs1)/C1CCCCC1 | 2.09 | 1.72 | 2.47 | 2.47 | 2.47 | 4.23 | 1.47 | 1.99 | 1.76 | 2.04 | 3.97 | 2.47 | 4.47 | 3.59 | 4.47 | 2.58 | 3.97 | 2.67 | 4.87 | 1.34 | fractional inhibitory concentration index (FICI) [21]: 4.98; fractional inhibitory concentration index (FICI) (Cryptococcus neoformans [22]): 2.47; fractional inhibitory concentration index (FICI) (Cryptococcus neoformans [23]): 2.47; fractional inhibitory concentration index (FICI) (Cryptococcus neoformans [24]): 1.47; fractional inhibitory concentration index (FICI) (Cryptococcus neoformans [25]): 1.09; fractional inhibitory concentration index (FICI) (Cryptococcus neoformans [26]): 2.62; fractional inhibitory concentration index (FICI) (Cryptococcus gattii [27]): 1.58; fractional inhibitory concentration index (FICI) (Cryptococcus gattii [28]): 1.72 |
| OC(Cn1cncn1)(Cn1cncn1)c1ccc(F)cc1F [FLUCONAZOLE] |  |  |  |  |  |  |  |  |  |  |  |  |  |  |  |  |  |  |  |  | Activity [29]: Active |
| c1ccc(-c2csc(NN=C3CCCC3)n2)cc1 | 2.45 | 3.45 | 1.84 | 2.45 | 6.46 | 1.45 | 4.23 | 3.77 | 1.01 | 2.46 | 2.71 | 2.46 | 4.21 | 4.46 | 1.98 | 1.7 | 1.46 | 1.46 | 2.16 | 2.48 | fractional inhibitory concentration index (FICI) [21]: 1.28; fractional inhibitory concentration index (FICI) (Cryptococcus neoformans [22]): 3.06; fractional inhibitory concentration index (FICI) (Cryptococcus neoformans [23]): 2.66; fractional inhibitory concentration index (FICI) (Cryptococcus neoformans [24]): 2.66; fractional inhibitory concentration index (FICI) (Cryptococcus neoformans [25]): 2.22; fractional inhibitory concentration index (FICI) (Cryptococcus neoformans [26]): 2.58; fractional inhibitory concentration index (FICI) (Cryptococcus gattii [27]): 3.71; fractional inhibitory concentration index (FICI) (Cryptococcus gattii [28]): 1.2 |
| COc1ccc(-c2csc(N/N=C/C3CCCCC3)n2)cc1 | 2.46 | 4.38 | 2.28 | 2.71 | 6.79 | 1.18 | 2.46 | 4.59 | 1.01 | 3.58 | 2.58 | 2.21 | 4.46 | 3.97 | 2.46 | 2.78 | 1.58 | 1.46 | 2.38 | 2.66 | fractional inhibitory concentration index (FICI) [21]: 1.73; fractional inhibitory concentration index (FICI) (Cryptococcus neoformans [22]): 2.58; fractional inhibitory concentration index (FICI) (Cryptococcus neoformans [23]): 2.78; fractional inhibitory concentration index (FICI) (Cryptococcus neoformans [24]): 2.16; fractional inhibitory concentration index (FICI) (Cryptococcus neoformans [25]): 2.07; fractional inhibitory concentration index (FICI) (Cryptococcus neoformans [26]): 1.46; fractional inhibitory concentration index (FICI) (Cryptococcus gattii [27]): 2.43; fractional inhibitory concentration index (FICI) (Cryptococcus gattii [28]): 2 |
| C[C@@H]1[C@H](O)[C@@H](C)/C=C/C=C/C=C/C=C/C=C/C=C/C=C/[C@H](O[C@@H]2O[C@H](C)[C@@H](O)[C@H](N)[C@@H]2O)C[C@@H]2O[C@](O)(C[C@@H](O)C[C@@H](O)[C@H](O)CC[C@@H](O)C[C@@H](O)CC(=O)O[C@H]1C)C[C@H](O)[C@H]2C(=O)O [AMPHOTERICIN B] |  |  |  |  |  |  |  |  |  |  |  |  |  |  |  |  |  |  |  |  | Activity [29]: inactive |

Reference: ChEMBL document CHEMBL3616437, “Thiazole compounds with activity against Cryptococcus gattii and Cryptococcus neoformans in vitro” (Eur J Med Chem, 2015)
